Laboratory results taken from ChEMBL document CHEMBL5724801, “EUbOPEN Chemogenomics Library - Multiplex” (2024).
Several values for one entry are separate records, joined by “and”; a condition that tells them apart may be missing. Equal values may be shown once.

System: Fibroblast
Assay: Multiplex assay against human fibroblast
Assay type: toxicity, cell-based
How it was run: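 Phenotypes for tubulin, mitochondrial mass and membrane permeability are expressed as per cents of healthy-nucleus cells. Cells were stained live at seeding with Hoechst33342, BioTracker Green Microtubule Cytoskeleton Dye, MitoTracker Red and Annexin V Alexa Fluor 680, then imaged after compound addition on a CQ1 microscope at 37°C and 5% CO2. Machine-learning gating in CellPathfinder separated Hoechst high-intensity objects from normal cells, divided normal cells by nuclear state (healthy, pyknosed, fragmented) and divided pyknosed cells into mitotic or apoptotic.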

[1] = 12 h, 1 µM, compound concentration 1 uM
[2] = 12 h, 10 µM, compound concentration 10 uM
[3] = 24 h, 1 µM, compound concentration 1 uM
[4] = 24 h, 10 µM, compound concentration 10 uM
[5] = 48 h, 1 µM, compound concentration 1 uM
[6] = 48 h, 10 µM, compound concentration 10 uM

## COc1ccc(Cl)cc1[C@]1(F)C(=O)Nc2cc(C(F)(F)F)ccc21 [FLINDOKALNER]
[1]
  Population Apoptotic (%): 10.87% and 19.35%
  Population Fragmented Nuclei (%): 9.6% and 5.91%
  Population Healthy Nuclei (%): 64.41% and 80%
  Population Hoechst High Intensity Objects (%): 0%
  Population Membrane Permeable-Phenotype (%): 2.63% and 1.7%
  Population Mitochondria Different-Phenotype (%): 7.02% and 9.09%
  Population Mitotic Cells (%): 89.13% and 80.65%
  Population Normal (%): 100%
  Population Pyknosed Nuclei (%): 25.99% and 14.09%
  Population Tubulin-Different-Phenotype (%): 10.53% and 15.34%
  Total Cell Count: 177 and 220
[2]
  Population Apoptotic (%): 10.2% and 11.76%
  Population Fragmented Nuclei (%): 14.63% and 8.91%
  Population Healthy Nuclei (%): 55.49% and 74.26%
  Population Hoechst High Intensity Objects (%): 0%
  Population Membrane Permeable-Phenotype (%): 5.49% and 4.67%
  Population Mitochondria Different-Phenotype (%): 15.38% and 11.33%
  Population Mitotic Cells (%): 89.8% and 88.24%
  Population Normal (%): 100%
  Population Pyknosed Nuclei (%): 29.88% and 16.83%
  Population Tubulin-Different-Phenotype (%): 15.38% and 34.67%
  Total Cell Count: 164 and 202
[3]
  Population Apoptotic (%): 14.63% and 27.27%
  Population Fragmented Nuclei (%): 10.29% and 4.91%
  Population Healthy Nuclei (%): 69.61% and 85.27%
  Population Hoechst High Intensity Objects (%): 0%
  Population Membrane Permeable-Phenotype (%): 3.52% and 2.09%
  Population Mitochondria Different-Phenotype (%): 5.63% and 5.76%
  Population Mitotic Cells (%): 85.37% and 72.73%
  Population Normal (%): 100%
  Population Pyknosed Nuclei (%): 20.1% and 9.82%
  Population Tubulin-Different-Phenotype (%): 19.72% and 10.99%
  Total Cell Count: 204 and 224
[4]
  Population Apoptotic (%): 4.65% and 14.29%
  Population Fragmented Nuclei (%): 9.94% and 5.1%
  Population Healthy Nuclei (%): 64.91% and 84.18%
  Population Hoechst High Intensity Objects (%): 0%
  Population Membrane Permeable-Phenotype (%): 3.6% and 3.03%
  Population Mitochondria Different-Phenotype (%): 12.61% and 10.3%
  Population Mitotic Cells (%): 95.35% and 85.71%
  Population Normal (%): 100%
  Population Pyknosed Nuclei (%): 25.15% and 10.71%
  Population Tubulin-Different-Phenotype (%): 27.93% and 29.09%
  Total Cell Count: 171 and 196
[5]
  Population Apoptotic (%): 33.33% and 18.18%
  Population Fragmented Nuclei (%): 9.22% and 7.42%
  Population Healthy Nuclei (%): 83.87% and 87.77%
  Population Hoechst High Intensity Objects (%): 0%
  Population Membrane Permeable-Phenotype (%): 2.2% and 1%
  Population Mitotic Cells (%): 66.67% and 81.82%
  Population Normal (%): 100%
  Population Pyknosed Nuclei (%): 6.91% and 4.8%
  Population Tubulin-Different-Phenotype (%): 12.09% and 14.43%
  Total Cell Count: 217 and 229
[6]
  Population Apoptotic (%): 22.22% and 18.18%
  Population Healthy Nuclei (%): 74.18% and 91.26%
  Population Hoechst High Intensity Objects (%): 0%
  Population Membrane Permeable-Phenotype (%): 2.96% and 5.32%
  Population Mitochondria Different-Phenotype (%): 14.81% and 5.32%
  Population Mitotic Cells (%): 77.78% and 81.82%
  Population Normal (%): 100%
  Population Pyknosed Nuclei (%): 9.89% and 5.34%
  Population Tubulin-Different-Phenotype (%): 14.81% and 30.32%
  Total Cell Count: 182 and 206

## O=C(Nc1cc(C(F)(F)F)cc(C(F)(F)F)c1)c1cc(Cl)ccc1O [IMD-0354]
[1]
  Population Apoptotic (%): 6.12% and 12.9%
  Population Fragmented Nuclei (%): 11.69% and 4.09%
  Population Healthy Nuclei (%): 56.49% and 77.78%
  Population Hoechst High Intensity Objects (%): 0%
  Population Membrane Permeable-Phenotype (%): 4.6% and 8.27%
  Population Mitochondria Different-Phenotype (%): 6.9% and 2.26%
  Population Mitotic Cells (%): 93.88% and 87.1%
  Population Normal (%): 100%
  Population Pyknosed Nuclei (%): 31.82% and 18.13%
  Population Tubulin-Different-Phenotype (%): 8.05% and 22.56%
  Total Cell Count: 154 and 171
[2]
  Population Apoptotic (%): 0% and 6.33%
  Population Fragmented Nuclei (%): 23.45% and 22.08%
  Population Healthy Nuclei (%): 49.56% and 45%
  Population Hoechst High Intensity Objects (%): 0%
  Population Membrane Permeable-Phenotype (%): 3.57% and 2.78%
  Population Mitochondria Different-Phenotype (%): 0% and 6.48%
  Population Mitotic Cells (%): 100% and 93.67%
  Population Normal (%): 100%
  Population Pyknosed Nuclei (%): 26.99% and 32.92%
  Total Cell Count: 226 and 240
[3]
  Population Apoptotic (%): 9.09% and 16.33%
  Population Fragmented Nuclei (%): 10.5% and 2.76%
  Population Healthy Nuclei (%): 59.12% and 70.17%
  Population Hoechst High Intensity Objects (%): 0%
  Population Membrane Permeable-Phenotype (%): 8.41% and 8.66%
  Population Mitochondria Different-Phenotype (%): 2.8% and 0.79%
  Population Mitotic Cells (%): 90.91% and 83.67%
  Population Normal (%): 100%
  Population Pyknosed Nuclei (%): 30.39% and 27.07%
  Population Tubulin-Different-Phenotype (%): 14.02% and 25.2%
  Total Cell Count: 181
[4]
  Population Apoptotic (%): 7.58% and 18.81%
  Population Fragmented Nuclei (%): 25.35% and 26.19%
  Population Healthy Nuclei (%): 44.24% and 33.73%
  Population Hoechst High Intensity Objects (%): 0%
  Population Mitochondria Different-Phenotype (%): 0% and 1.18%
  Population Mitotic Cells (%): 92.42% and 81.19%
  Population Normal (%): 100%
  Population Pyknosed Nuclei (%): 30.41% and 40.08%
  Total Cell Count: 217 and 252
[5]
  Population Apoptotic (%): 7.14% and 17.65%
  Population Fragmented Nuclei (%): 19.1% and 8.99%
  Population Healthy Nuclei (%): 49.44% and 71.91%
  Population Hoechst High Intensity Objects (%): 0%
  Population Membrane Permeable-Phenotype (%): 5.68% and 16.41%
  Population Mitochondria Different-Phenotype (%): 9.09% and 0%
  Population Mitotic Cells (%): 92.86% and 82.35%
  Population Normal (%): 100%
  Population Pyknosed Nuclei (%): 31.46% and 19.1%
  Population Tubulin-Different-Phenotype (%): 18.18% and 32.03%
  Total Cell Count: 178
[6]
  Population Apoptotic (%): 32.47% and 70.37%
  Population Fragmented Nuclei (%): 33.5%
  Population Healthy Nuclei (%): 28% and 39.5%
  Population Hoechst High Intensity Objects (%): 0%
  Population Membrane Permeable-Phenotype (%): 17.86% and 22.78%
  Population Mitochondria Different-Phenotype (%): 1.79% and 2.53%
  Population Mitotic Cells (%): 67.53% and 29.63%
  Population Normal (%): 100%
  Population Pyknosed Nuclei (%): 38.5% and 27%
  Population Tubulin-Different-Phenotype (%): 26.79% and 75.95%
  Total Cell Count: 200

## Cc1ccc(F)cc1C(=O)Nc1ccc(C(=O)N2Cc3cccn3Cc3ccccc32)c(Cl)c1 [LIXIVAPTAN]
[1]
  Population Apoptotic (%): 40% and 50%
  Population Fragmented Nuclei (%): 11% and 30%
  Population Healthy Nuclei (%): 73% and 47%
  Population Hoechst High Intensity Objects (%): 5% and 3%
  Population Membrane Permeable-Phenotype (%): 0% and 1%
  Population Mitochondria Different-Phenotype (%): 3% and 9%
  Population Mitotic Cells (%): 59% and 50%
  Population Normal (%): 94% and 96%
  Population Pyknosed Nuclei (%): 15% and 21%
  Population Tubulin-Different-Phenotype (%): 28% and 38%
  Total Cell Count: 186 and 117
[2]
  Population Apoptotic (%): 34% and 31%
  Population Fragmented Nuclei (%): 18% and 27%
  Population Healthy Nuclei (%): 58% and 46%
  Population Hoechst High Intensity Objects (%): 0% and 5%
  Population Membrane Permeable-Phenotype (%): 2% and 6%
  Population Mitochondria Different-Phenotype (%): 5% and 10%
  Population Mitotic Cells (%): 65% and 68%
  Population Normal (%): 99% and 94%
  Population Pyknosed Nuclei (%): 23% and 25%
  Population Tubulin-Different-Phenotype (%): 62% and 72%
  Total Cell Count: 137 and 179
[3]
  Population Apoptotic (%): 50% and 32%
  Population Fragmented Nuclei (%): 12% and 33%
  Population Healthy Nuclei (%): 73% and 43%
  Population Hoechst High Intensity Objects (%): 1% and 3%
  Population Membrane Permeable-Phenotype (%): 1% and 5%
  Population Mitochondria Different-Phenotype (%): 0% and 5%
  Population Mitotic Cells (%): 50% and 67%
  Population Normal (%): 98% and 96%
  Population Pyknosed Nuclei (%): 14% and 23%
  Population Tubulin-Different-Phenotype (%): 33% and 52%
  Total Cell Count: 172 and 126
[4]
  Population Apoptotic (%): 25% and 51%
  Population Fragmented Nuclei (%): 19% and 26%
  Population Healthy Nuclei (%): 63% and 51%
  Population Hoechst High Intensity Objects (%): 0% and 5%
  Population Membrane Permeable-Phenotype (%): 2% and 11%
  Population Mitochondria Different-Phenotype (%): 8% and 12%
  Population Mitotic Cells (%): 75% and 48%
  Population Normal (%): 99% and 94%
  Population Pyknosed Nuclei (%): 17% and 22%
  Population Tubulin-Different-Phenotype (%): 63% and 82%
  Total Cell Count: 142 and 174
[5]
  Population Apoptotic (%): 63% and 50%
  Population Fragmented Nuclei (%): 18% and 37%
  Population Healthy Nuclei (%): 68% and 40%
  Population Hoechst High Intensity Objects (%): 8% and 0%
  Population Membrane Permeable-Phenotype (%): 0% and 4%
  Population Mitochondria Different-Phenotype (%): 3% and 11%
  Population Mitotic Cells (%): 36% and 50%
  Population Normal (%): 91% and 99%
  Population Pyknosed Nuclei (%): 13% and 21%
  Population Tubulin-Different-Phenotype (%): 28% and 53%
  Total Cell Count: 181 and 111
[6]
  Population Apoptotic (%): 70% and 73%
  Population Fragmented Nuclei (%): 25% and 36%
  Population Healthy Nuclei (%): 62% and 51%
  Population Hoechst High Intensity Objects (%): 2% and 5%
  Population Membrane Permeable-Phenotype (%): 0% and 6%
  Population Mitochondria Different-Phenotype (%): 13%
  Population Mitotic Cells (%): 29% and 26%
  Population Normal (%): 97% and 94%
  Population Pyknosed Nuclei (%): 11%
  Population Tubulin-Different-Phenotype (%): 69% and 78%
  Total Cell Count: 149 and 170
